This is a sample that favours compounds with a hit; in the whole collection about 2% have one here.
PPC-1+TRAIL kill: compounds killing PPC-1 cancer cells with TRAIL present (potentiator screen, no TRAIL-free arm) | PPC-1 cells + TRAIL, ATPLite viability luminescence | cell killing (% activity), % at 4 µM or 5 µM | actives 0.41% (n = 220,000) | AID 1443;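 active = cell killing above 50% in the first pass at 4 µM, then a duplicate retest at 5 µM averaging 50% or more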;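 note: plate controls were cells with TRAIL plus DMSO for no effect and medium-only wells lacking cells for full effect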
HSP90 refold inh: blocks HSP90-mediated luciferase refolding in reticulocyte lysate; actives 0.91% (n = 290,000); Rabbit reticulocyte lysate, luciferase refolding luminescence, 3 h; inhibition, % at 5.6 µM;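 active = inhibition above the screen-wide mean plus 3 SD, computed separately per campaign, cut at about 16% in these data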;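 note: 0% = DMSO wells and 100% = 60 µM geldanamycin wells; inhibitors lower the luminescence because luciferase stays unfolded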
FLuc inh counter: inhibits firefly luciferase, flagging false hits in luciferase inhibition screens; P08659; ATPLite firefly luciferase biochemical luminescence, 10 min; inhibition, % at 10 µM; actives 1.5% (n = 200,000); AID 1006;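 active = inhibition above about 50% when tested at 10 µM, limit read from the data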
Target sequence (P08659 whole entry, looked up): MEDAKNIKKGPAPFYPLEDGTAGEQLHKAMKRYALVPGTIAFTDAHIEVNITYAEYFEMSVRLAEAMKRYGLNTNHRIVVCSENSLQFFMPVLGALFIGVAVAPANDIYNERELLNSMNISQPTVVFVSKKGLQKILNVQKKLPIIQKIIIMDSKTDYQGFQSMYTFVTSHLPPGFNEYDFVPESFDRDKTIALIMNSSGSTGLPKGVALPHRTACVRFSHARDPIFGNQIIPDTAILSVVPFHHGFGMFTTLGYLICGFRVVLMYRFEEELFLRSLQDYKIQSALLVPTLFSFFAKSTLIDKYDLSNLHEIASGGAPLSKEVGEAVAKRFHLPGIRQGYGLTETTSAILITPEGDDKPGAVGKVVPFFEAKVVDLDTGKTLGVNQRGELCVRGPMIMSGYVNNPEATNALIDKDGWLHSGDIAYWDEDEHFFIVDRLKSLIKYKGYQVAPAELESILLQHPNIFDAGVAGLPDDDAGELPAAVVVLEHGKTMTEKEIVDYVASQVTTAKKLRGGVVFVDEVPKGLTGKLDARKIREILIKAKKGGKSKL
TRAIL sens C8: caspase-8 TRAIL sensitization. NB7+C8 cells + TRAIL, ATPlite viability luminescence. inhibition (viability loss, TRAIL sensitization), % at 10 µM. actives 1% (n = 360,000). AID 624354;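 active = compounds causing at least 50% loss of cell viability in the single-dose screen, relative to plate controls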
FLuc act counter: firefly luciferase counter-screen for stimulation assays; activation factor at 10 µM; P08659; ATPlite luciferase biochemical, luminescence, 10 min; 0 = ATP-free wells, 1 = DMSO control; AID 1027; 200,000 tested, under 10 active;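 active = luciferase activation factor, scaled between plate controls, of at least 2 with compound at 10 µM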
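Assay system: Luciferase/luciferin reagent mix; Medium: PBS as buffer for the ATP substrate; Dosing: test compounds dosed from 2 mM stocks in 100% DMSO; Times: 10 min, room temperature; Signal: luminescence from luciferase reaction; Read-out: luciferase activation; Controls: No-ATP low control, compound-free enzyme-plus-ATP high control.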
* marks the source's active call; other numbers are inactive results; . = no result shown.

SMILES	PPC-1+TRAIL kill	HSP90 refold inh	FLuc inh counter	TRAIL sens C8	FLuc act counter
CCCCCC(=O)N1C[C@H](n2cc(COC(=O)c3ccccc3)nn2)[C@@H](O)C[C@@H]1c1ccc(Cl)cc1	.	.	.	58*	.
Cc1ccc(S(=O)(=O)N2C[C@H]3[C@H]4C(=O)N(C5CCCCC5)C(=O)[C@H]4CC(=O)[C@H]3[C@@H]2c2cccc3ccccc23)cc1	.	.	.	60*	.
COc1ccc(C(=O)Nc2cccc(OC)c2)cc1	46	5	67*	53*	0.3
CC(C)[C@H](NC(=O)OCc1ccccc1)C(=O)N[C@@H](Cc1c[nH]c2ccccc12)C(=O)O	.	.	.	-4	.
O=C(c1ccco1)n1c(=S)nc2ccccn21	16	-1	68*	36	0.3
COc1ccc(C2NN=C(c3ccc(C)cc3)S2)cc1 (stereo not drawn)	.	-5	.	50*	.
O=C(NC1=NCCS1)c1cc(-c2ccc(-c3ccccc3)cc2)nc2ccccc12	45	-2	73*	65*	0.3
CC1=C(C(=O)Nc2ccc(CC(=O)NCc3ccc(OC(C)C)cc3)cc2)SCCO1	.	-5	.	56*	.
C[C@@H](NC(=O)c1ncn2c1c(=O)[nH]c1ccc(Br)cc12)c1ccccc1	.	.	.	69*	.
COCCn1cnnc1SCC(=O)Nc1sc2c(c1C#N)CCC2	.	.	.	-6	.
CN(CC(=O)OCC(=O)NCC(F)(F)F)S(=O)(=O)c1ccc(Cl)cc1	-1	-3	-4	0	1
CC(C)CCCCCCCCCCCCC(=O)NCC(=O)NC1C(C)OC(Nc2ncnc3nc[nH]c23)C(O)C1O (stereo not drawn)	.	.	.	45	.
O=C(OCn1ncc(Cl)c(Cl)c1=O)c1cccc(C(F)(F)F)c1	33	13	-1	94*	1
Oc1[nH]c2ccccc2c1N=Nc1nc2ccccc2s1	19	-5	54*	34	0.5
N/C(=N\OC(=O)c1cccs1)C1(c2ccc(Cl)cc2Cl)CC1	15	3	.	-1	.
O=C(Nc1cccc(Cl)c1)c1ccc2c(c1)OCCO2	.	7	.	59*	.
Cc1ccnc(NC(=O)c2oc3ccccc3c2C)c1	.	.	.	66*	.
CCOC(=O)c1c(C)[nH]c(C(=O)OCC(=O)Nc2sccc2C(N)=O)c1C	.	.	.	56*	.
COc1ccc(C(=O)Nc2nc3ccccc3s2)c(OC)c1	.	91*	.	92*	.
Cc1cccnc1NC(=S)NC(=O)c1cccs1	29	-3	71*	69*	0.3
N#CC1(c2ccc(NC(=O)c3ccccc3)cc2)CCCC1	34	-3	61*	54*	0.4
c1ccc(-c2nc3nc4ccccc4nc3n2Cc2ccco2)cc1	28	3	4	27	1
COC(=O)c1ccccc1NC(=O)c1nc(S(=O)(=O)Cc2ccccc2)ncc1Cl	.	-2	.	95*	.
CSCCC(C(=O)Nc1c(C)cccc1C)N1CCN(c2ccc(F)cc2)CC1 (stereo not drawn)	.	.	.	0	.
COc1ccc(C(=O)NNC(=S)Nc2ccccc2)cc1	22	-2	57*	27	0.4
SMILES	PPC-1+TRAIL kill	HSP90 refold inh	FLuc inh counter	TRAIL sens C8	FLuc act counter
COc1ccc(NC(=O)CN(C)C(=O)C2(c3ccccc3)CCCC2)cc1	.	.	.	12	.
O=C(C=Cc1ccccc1)c1cccs1	.	.	.	1	.
CCOC(=O)c1cnc(-n2nc(C)cc2C)nc1NC1CCCC1	28	0	.	13	.
O=C1C2C3C=CC(CC3)C2C(=O)N1/N=C/c1c[nH]c2ccccc12 (stereo not drawn)	25	0	52*	3	0.5
Cc1ccc(/C(N)=N/OC(=O)c2ccc(F)cc2)cc1	9	-3	68*	74*	0.3
O=C(N/N=C/c1sc2ccccc2c1O)c1ccccc1	27	5	57*	53*	0.4
CC(=NNC(=O)c1ccncc1)c1ccccc1Cl	.	.	.	-9	.
CC(C)CN1CCN(Cc2ccc(Oc3ncccn3)cc2)CC1CCO (stereo not drawn)	9	16*	.	-25	.
CC(=O)Nc1ccc(-n2nnnc2SCC(=O)NCc2cccs2)cc1	4	-3	-10	-4	1.1
COc1ccc(-c2nc3ccccc3c(=O)o2)cc1OC	-7	0	10	7	0.9
CCOc1cc(CNc2ccc(CNc3ncn[nH]3)cc2)ccc1OCc1ccccc1	-4	0	0	9	1
Cc1ccc2nc(/C(C#N)=C\c3ccc([N+](=O)[O-])o3)[nH]c2c1	32	4	-2	81*	1
O=[N+]([O-])c1ccc(N=NN(CCO)CCO)cc1	14	0	-4	0	1
N/C(=N\OCc1ccc([N+](=O)[O-])cc1)c1ccncc1	17	0	55*	25	0.5
CCOC1=C2CN(S(=O)(=O)c3ccc(C)cc3)[C@H](c3ccccc3)C[C@@H]2N(S(=O)(=O)c2ccc(C)cc2)[C@H](c2cccs2)C1	.	.	.	2	.
COc1ccc(N/C=C\C(=O)c2ccc3c(c2)OCO3)cc1OC	35	0	60*	29	0.4
COc1ccc(NC(=O)N2CCN(C(=O)C(Cc3ccc(F)cc3)NC(C)=O)CC2)cc1 (stereo not drawn)	-11	-5	-2	-30	1
O=C1Nc2ccccc2C1Cc1ccccc1 (stereo not drawn)	-1	0	.	-32	.
O=S1(=O)CC(N2CC=CC2)CN1Cc1ccc(F)cc1 (stereo not drawn)	.	.	.	-9	.
Cc1ccc(C)c(C(=O)Cn2ncc(Cl)c(Cl)c2=O)c1	26	-6	-4	97*	1
O=C(N/N=C/c1ccccn1)c1ccc([N+](=O)[O-])cc1	12	-3	67*	-4	0.3
COC(=O)c1sc(NC(=O)c2cc(-c3ccccc3)nc3ccccc23)c(C#N)c1C	17	4	3	52*	1
O=C(N/N=C/c1cccs1)c1ccc2c(c1)OCO2	59*	2	88*	76*	0.1
CCc1cccc(CC)c1N1C(=O)C2=C(SCCCS2)C1=O	.	.	.	-7	.
O=C(OCc1ccccc1)c1cnc(Cl)c(Cl)c1	.	1	.	-1	.
Cc1ccc(N2C(=O)C(Cc3ccc(O)cc3)NC2=S)cc1C (stereo not drawn)	6	-3	-8	-1	1.1
CC(=NC1CCCCC1)C1=C(O)c2ccccc2C1=O	35	0	58*	22	0.4
C/C(=N\NC(=O)c1ccc(Cl)c(Cl)c1)c1ccc(Br)s1	25	-3	-1	26	1
